Active and inactive are the calls of the source. No cut-off for these calls is given here.
Assays:
[1] = Cytotoxicity against human PBMC cells assessed as reduction in cell viability at 100 uM incubated for 24 hrs by Cell-titer glo Luminescent assay relative to control; assay type: cell-based
Method in brief: (§1)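 Cells (Raji, RAW 264.7 or donor PBMCs) plated at 1 × 10⁴ per well in medium with 10% FBS. Treated for 24 h at 37 °C, 5% CO₂ with 100, 50, 25, 12.5, 6.25 or 3.125 μM compound, or buffer containing 0.2% DMSO. Viability read by CellTiter-Glo luminescence; killing rate = (1 − RLU compound/RLU control) × 100%; triplicate, mean ± SEM.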

[2] = Cytotoxicity against human PBMC cells assessed as reduction in cell viability at 6.3 uM incubated for 24 hrs by Cell-titer glo Luminescent assay; assay type: cell-based; method in brief: as §1
[3] = tested on: RAW264.7; test: Cytotoxicity against mouse RAW264.7 cells assessed as reduction in cell viability incubated for 24 hrs by Cell-titer glo Luminescent assay; assay type: cell-based; conditions: RAW264.7, 24 h; method in brief: as §1
[4] = tested on: Raji; test: Cytotoxicity against human Raji cells assessed as reduction in cell viability incubated for 24 hrs by Cell-titer glo Luminescent assay; assay type: cell-based; method in brief: as §1
[5] = Cytotoxicity against human PBMC cells assessed as reduction in cell viability incubated for 24 hrs by Cell-titer glo Luminescent assay; assay type: cell-based; conditions: dose 3.125-100 µM; method in brief: as §1
[6] = Clearance in male Sprague-Dawley rat at 4 mg/kg, iv measured up to 24 hrs by LC-MS/MS analysis; assay type: ADME, organism-based; conditions: in vivo
Method in brief: (§2)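 Male Sprague Dawley rats (n = 6, 6−8 weeks, 200−300 g), single 4 mg/kg iv dose in 25% MPD/10% RH40/65% water, freshly prepared. About 0.2 mL blood drawn at 0.08, 0.25, 0.5, 1, 2, 4, 8, 24 h into EDTA-K2, centrifuged 4000g 5 min at 4 °C; plasma assayed by LC−MS/MS; noncompartmental parameters reported as mean ± SD.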

[7] = tested on: MC-38; test: Antitumor activity against mouse MC38 cells xenografted in PD-L1 knockout/PD1 knock-in C57BL/6J mouse assessed as tumor growth inhibition at 15 mg/kg, ip QD for 3 weeks measured after day 21; assay type: functional; parameters: scale not given: the % may be the effect or the level left
[8] = AUC (0 to infinity) in male Sprague-Dawley rat plasma at 4 mg/kg, iv measured up to 24 hrs by LC-MS/MS analysis; assay type: ADME, organism-based; parameters: route intravenous, dose 4 mg/kg, time <=24; method in brief: as §2
[9] = Cytotoxicity against human PBMC cells assessed as reduction in cell viability up to 100 uM incubated for 24 hrs by Cell-titer glo Luminescent assay; assay type: cell-based; method in brief: as §1
[10] = Acute toxicity in C57BL/6J mouse xenografted with MC38 cells assessed as behavior changes at 15 mg/kg, ip QD for 3 week; assay type: organism-based; conditions: in vivo, 504 h, time 3 weeks
[11] = Dose normalized AUClast in male Sprague-Dawley rat at 4 mg/kg, iv measured up to 24 hrs by LC-MS/MS analysis; assay type: ADME, organism-based; conditions: in vivo; method in brief: as §2
[12] = Plasma concentration in male Sprague-Dawley rat at 15 mg/kg, po measured up to 24 hrs by LC-MS/MS analysis; assay type: ADME, organism-based
Method in brief: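 Male Sprague Dawley rats (n = 6, 6−8 weeks, 200−300 g) given a single 15 mg/kg oral dose in 25% MPD/10% RH40/65% water. Blood sampled at 0.25, 0.5, 1, 2, 4, 8, 24 h into EDTA-K2 and spun to plasma; LC−MS/MS analysis, quantifiable limit 0.5 ng/mL.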

[13] = Half-life in male Sprague-Dawley rat at 4 mg/kg, iv measured up to 24 hrs by LC-MS/MS analysis; assay type: ADME, organism-based; conditions: in vivo; method in brief: as §2
[14] = biological target: T1, Programmed cell death 1 ligand 1 (Homo sapiens, UniProt Q9NZQ7); test: Inhibition of human PD-L1 cocultured in PBMC cells assessed as inhibition of PD1/PDL1 interaction mediated increase in IFN-gamma secretion at 0.1 uM incubated for 72 hrs by ELISA relative to control; assay type: cell-based
Method in brief: (§3)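 Healthy-donor PBMCs, 1 × 10⁵ per well in RPMI 1640 with 10% FBS, stimulated with anti-CD3/anti-CD28 (1:1, 0.8 μg/mL final) plus PD-L1/Fc at 10 μg/mL final. Compound added at 0.1 or 1 μM final and cocultured 72 h at 37 °C, 5% CO₂. Supernatant IFN-γ measured by ELISA; quadruplicate, mean ± SEM.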

[15] = biological target: T1, Programmed cell death 1 ligand 1; test: Binding affinity to biotinylated human AVI-PD-L1 assessed as dissociation rate constant by biolayer interferometry
[16] = tested on: Raji; test: Cytotoxicity against human Raji cells assessed as reduction in cell viability at 3.125 uM incubated for 24 hrs by Cell-titer glo Luminescent assay; assay type: cell-based; method in brief: as §1
[17] = Initial plasma concentration in male Sprague-Dawley rat plasma at 4 mg/kg, iv measured up to 24 hrs by LC-MS/MS analysis; assay type: ADME, organism-based; method in brief: as §2
[18] = biological target: T1, Programmed cell death 1 ligand 1; test: Binding affinity to human PD-L1 expressed in CHOK1 cells assessed as inhibition of PD1/PDL1 protein-protein interaction at 500 nM incubated for 30 mins by flow cytometry analysis; assay type: cell-based; conditions: CHO-K1
Method in brief: (§4)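 CHO-K1-hPD-L1 cells, 5 × 10⁵ per tube in PBS with 2% FBS, incubated with hPD-1/Fc (10 μg/mL final) at 4 °C for 30 min. Compound added at 500 nM final and incubated a further 30 min at 4 °C, then stained with APC anti-human IgG Fc. Percentage of hPD-1-bound cells read by flow cytometry. Blocking efficacy calculated against a no-inhibitor positive control and parental CHO-K1 negative control.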

[19] = Volume of distribution at steady state in male Sprague-Dawley rat at 4 mg/kg, iv measured up to 24 hrs by LC-MS/MS analysis; assay type: ADME, organism-based; conditions: in vivo, read-out: Vdss; method in brief: as §2
[20] = tested on: RAW264.7; test: Cytotoxicity against mouse RAW264.7 cells assessed as reduction in cell viability at 3.125 to 100 uM incubated for 24 hrs by Cell-titer glo Luminescent assay; assay type: cell-based; conditions: raw264.7, 24 h, dose 3.125-100 µM; method in brief: as §1
[21] = AUClast in male Sprague-Dawley rat at 4 mg/kg, iv measured up to 24 hrs by LC-MS/MS analysis; assay type: ADME, organism-based; parameters: route intravenous, dose 4 mg/kg, time <=24; conditions: in vivo; method in brief: as §2
[22] = biological target: T1, Programmed cell death 1 ligand 1; test: Inhibition of human PD-L1 cocultured in PBMC cells assessed as inhibition of PD1/PDL1 interaction mediated increase in IFN-gamma secretion at 1 uM incubated for 72 hrs by ELISA relative to control; assay type: cell-based; method in brief: as §3
[23] = Acute toxicity in C57BL/6J mouse xenografted with MC38 cells assessed as change in body weight at 15 mg/kg, ip QD for 3 week; assay type: organism-based; conditions: in vivo, 504 h, time 3 weeks
Method in brief: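 Female PD-1-humanized C57BL/6J-Pdcd1^{em1(hPDCD1)/Smoc} mice, six weeks old, were acclimated 1 week. They were given 1 × 10⁶ MC38 cells (mouse PD-L1 knockout, human PD-L1 knock-in) s.c. near the hind-leg groin. Mice were randomised at 50−150 mm³ tumour volume (6 per group) and dosed 15 mg/kg ip once daily for 3 weeks. Vehicle was 0.8% DMSO/7.5% RH40 in saline. Body weight was measured twice weekly.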

[24] = biological target: T1, Programmed cell death 1 ligand 1; test: Binding affinity to biotinylated human AVI-PD-L1 assessed as association constant by biolayer interferometry
Method in brief: (§5)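 Biotinylated human PD-L1/AVI at 10 μg/mL loaded on streptavidin biosensors for 300 s, then baselined. Association with compound at 20 to 0.3125 nM plus 0 nM for 180 s, then dissociation in buffer for 300 s. Data globally fitted to a 1:1 model to give ka and kdis; apparent affinity taken as their ratio.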

[25] = AUC (extrapolated) in male Sprague-Dawley rat at 4 mg/kg, iv measured up to 24 hrs by LC-MS/MS analysis; assay type: ADME, organism-based; conditions: in vivo; method in brief: as §2
[26] = biological target: T1, Programmed cell death 1 ligand 1; test: Binding affinity to biotinylated human AVI-PD-L1 by biolayer interferometry; method in brief: as §5
[27] = Acute toxicity in C57BL/6J mouse xenografted with MC38 cells assessed as mortality at 15 mg/kg, ip QD for 3 week; assay type: organism-based; conditions: in vivo, 504 h, time 3 weeks
[28] = biological target: T1, Programmed cell death 1 ligand 1; test: Binding affinity to human PD-L1 expressed in CHOK1 cells assessed as inhibition of PD1/PDL1 protein-protein interaction at 500 nM incubated for 30 mins by flow cytometry analysis relative to control; assay type: cell-based; conditions: CHO-K1; method in brief: as §4
[29] = MRT (0 to infinity) in male Sprague-Dawley rat at 4 mg/kg, iv measured up to 24 hrs by LC-MS/MS analysis; assay type: ADME, organism-based; conditions: in vivo; method in brief: as §2

T1 sequence (Q9NZQ7 whole entry): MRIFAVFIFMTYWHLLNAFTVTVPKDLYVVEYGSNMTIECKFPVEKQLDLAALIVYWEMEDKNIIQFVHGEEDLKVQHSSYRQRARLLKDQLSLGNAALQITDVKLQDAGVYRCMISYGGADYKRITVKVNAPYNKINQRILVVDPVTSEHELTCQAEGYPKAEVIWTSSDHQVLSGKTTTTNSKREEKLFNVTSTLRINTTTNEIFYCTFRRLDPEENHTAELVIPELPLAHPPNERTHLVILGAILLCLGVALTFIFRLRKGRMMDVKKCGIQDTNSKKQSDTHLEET

In the case of `COc1nc(NCc2cccc(-c3ccccc3)c2C)ccc1CNCCNC(C)=O`, the Activity [1] is reported as 100%, the Activity [2] is reported as “Non-Toxic” and the EC50 [3] is reported as 6.97 µM. For the same molecule, the EC50 [4] was 13.8 µM and the Activity [5] was “Toxic”.
With `Cc1cc(CN[C@H](CO)C(=O)O)c(OCc2cncc(C#N)c2)cc1NCc1cccc(-c2ccccc2)c1C` the clearance [6] was 74.5 mL/min/kg, the Activity [7] was 61.7% and the Activity [2] was “Non-Toxic”. The AUC(0-inf) [8] was 908 ng·h/mL, the Activity [9] was “Non-Toxic” and the Activity [10] was “Non-Toxic”. For the same molecule, the AUClast/dose [11] was 226 ng·kg·h/mL/mg, the concentration at 24 h [12] was 0.5 ng/mL and the half-life [13] was 82.8 min. For the same molecule, the inhibition [14] was 72.9%, the koff [15] was 3.53 10^-5/s and the Activity [16] was “Non-Toxic”. For the same molecule, the C0 at 24 h [17] was 4370 ng/mL, the Activity [18] was “Active” and the Vd [19] was 2.17 L/kg. The Activity [20] was “Non-Toxic”, the AUC(0-t) at 24 h [21] was 905 ng·h/mL and the inhibition [22] was 56.8%. The Activity [23] was “Non-Toxic”, the association rate constant (kon) [24] was 2.17 10^6/M/s and the “%AUCextra” value [25] was 0.283%. For the same molecule, the Dissociation constant (KD) [26] was 1.62 10^-11M, the Activity [27] was “Non-Toxic” and the Efficacy [28] was 97.5%. It also gave an MRT inf [29] of 29.2 min.

From ChEMBL document CHEMBL4673285, “Design, Synthesis, and Biological Evaluation of Linear Aliphatic Amine-Linked Triaryl Derivatives as Potent Small-Molecule Inhibitors of the Programmed Cell Death-1/Programmed Cell Death-Ligand 1 Interaction with Promising Antitumor Effects In Vivo” (J Med Chem, 2020)
